# Hits are enriched below; roughly 3.1% of the tested compounds scored in any of these assays.
# CHO parental Ca: counter-screen: ATP calcium response change in parental CHO cells. parental CHO-K1, ATP-induced calcium, Fluo-8 fluorescence. inhibition, % at 5.6 µM. actives 0.63% (n = 330,000);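 active means inhibition above that plate's mean sample inhibition plus 3 SD, cut at about 26% in these data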;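 further: 0% = ATP-challenged DMSO wells and 100% = DMSO wells without ATP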
#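 Material: Parental CHO cells | Reagent: ATP | Compound dosing: Single nominal dose of 5.6 µM per compound | Detection: Intracellular calcium via Fluo-8 no-wash fluorescent dye | Read-out: % inhibition of ATP-induced calcium mobilization | Benchmarks: Low control ATP plus DMSO, high control DMSO only | Replicates: Singlicate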
# OX1R antag-1: blocks the human orexin 1 receptor | O43613 | CHO/OX1R cells, Fluo-8 calcium fluorescence, orexin A | inhibition, % at 5 µM | actives 0.43% (n = 330,000) | AID 434989;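 active means inhibition above its plate's threshold, mean inhibition of all tested compounds on the plate plus 3 SD, cut at about 37% in these data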;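 further: 0% = orexin A challenge wells and 100% = SB-334867-A antagonist wells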
# GalR3 antag: human GalR3 antagonism. inhibition, % at 3 µM. O60755. HEK293 GalR3-CNG cAMP membrane potential fluorescence; galR3 body fused to GalR1 C-terminus. actives 0.44% (n = 360,000);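 active means inhibition above the screen-wide average plus 3 SD, cut at about 13% in these data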;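 further: forskolin and galanin both at EC90 stimulate the cells; cAMP rise reported by CNG channel membrane potential dye signal; 0% = forskolin plus galanin with DMSO and 100% = forskolin alone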
# Target sequence (O60755 1-299 limits assumed): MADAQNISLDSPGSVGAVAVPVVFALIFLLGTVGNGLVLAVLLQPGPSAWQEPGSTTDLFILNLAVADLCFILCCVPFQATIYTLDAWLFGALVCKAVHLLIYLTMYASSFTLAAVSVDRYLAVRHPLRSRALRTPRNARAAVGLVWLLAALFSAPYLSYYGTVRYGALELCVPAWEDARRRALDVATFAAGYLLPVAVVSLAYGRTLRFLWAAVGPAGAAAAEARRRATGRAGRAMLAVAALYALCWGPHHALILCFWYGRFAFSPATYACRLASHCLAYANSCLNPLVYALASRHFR
# GPR7 antag: blocks human GPR7 receptor signaling | P48145 | GPR7-expressing cells, fluorescence antagonist assay | inhibition, % at 4.4 µM | actives 1.1% (n = 290,000); in the data active means inhibition above about 16%, passing the limit was not always enough;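 further: cells stimulated with the agonist NPW; 0% = agonist with vehicle and 100% = vehicle without agonist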
# Target sequence (P48145 whole entry, looked up): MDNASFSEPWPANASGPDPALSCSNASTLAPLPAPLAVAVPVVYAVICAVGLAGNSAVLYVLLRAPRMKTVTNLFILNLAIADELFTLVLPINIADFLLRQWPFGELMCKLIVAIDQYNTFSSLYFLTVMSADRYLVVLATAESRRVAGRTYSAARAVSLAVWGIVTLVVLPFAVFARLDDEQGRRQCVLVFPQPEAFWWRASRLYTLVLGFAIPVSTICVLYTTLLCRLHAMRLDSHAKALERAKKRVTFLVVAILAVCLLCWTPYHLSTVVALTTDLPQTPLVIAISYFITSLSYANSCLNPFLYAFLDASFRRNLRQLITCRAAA
# OX1R antag-2: blocks the human orexin 1 receptor | O43613 | OX1R-expressing cells, FRET antagonist read-out | inhibition, % at 6.6 µM | actives 1.8% (n = 330,000) | AID 485270; in the data active means inhibition mostly above about 38%, no sharp cut-off; inactive means mostly below about 40%;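 further: 0% = agonist challenge alone and 100% = reference antagonist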
# GalR3 antag conf: GalR3 (human) antagonism, confirmation; shares compounds with GalR3 antag; actives 59% (n = 1,600); inhibition, % at 3 µM; HEK293 GalR3 CNG cAMP biosensor, membrane potential fluorescence; galR3 fused to GalR1 carboxy tail; challenged with forskolin and galanin at EC90; AID 652245;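 active means inhibition above the primary screen's cutoff, the mean inhibition of all screened compounds plus 3 SD, cut at about 13% in these data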;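 further: 0% = forskolin plus galanin and 100% = forskolin alone with DMSO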
# CNG parental: acts as nonspecific agonist in parental HEK-CNG cells | actives 10% (n = 1,600) | activation, % at 3 µM | HEK293-CNG parental cells, cAMP membrane potential fluorescence; normalised: DMSO wells 0%, forskolin wells 100% | shares compounds with GalR3 antag | AID 652268; in the data active means activation above about 1.3%
# Active calls of the source: *; . = no result shown.
SMILES,CHO parental Ca,OX1R antag-1,GalR3 antag,GPR7 antag,OX1R antag-2,GalR3 antag conf,CNG parental
O=C1NCC(COc2cccc3ccccc23)O1 (configuration not stated),-7.2,-6.0,18.7*,14.9,13.5,6.9,0.1
O=C1N=c2ccccc2=C1c1sc(=S)n(-c2ccc(O)cc2)c1O,30.7,-11.4,13.5*,-5.5,9.0,6.9,-2.0
COc1ccc(C(=O)c2cc([N+](=O)[O-])ccc2N2CCCC2)cc1,-20.8,-44.4,-2.4,-6.8,26.9,.,.
Cn1c(CN2CCCCC2)nc2cc(NC(=O)c3ccc(Cl)cc3)ccc21,-23.4,-15.7,80.9*,-11.5,9.8,48.1*,0.4
O=[N+]([O-])c1cccc(I)c1,.,.,-2.1,.,.,.,.
O=[N+]([O-])c1ccc(-n2cc(-c3ccccc3)nn2)cc1,-4.7,-1.2,-3.7,-3.7,18.8,.,.
COc1ccc(CN(C)C(=O)[C@H]2O[C@@H](n3cnc4c(N)ncnc43)[C@H](O)[C@@H]2O)cc1OC,.,.,-6.8,.,.,.,.
Cc1[nH]c2ccccc2c1/C=C/c1cc[n+](C)cc1,.,.,-0.9,-6.6,.,.,.
CC(=O)OCC(=O)Nc1ccc(Cl)cc1Cl,-2.4,-15.8,18.8*,3.9,4.9,0.0,0.1
CC(C)C(=O)NCCc1nc(-c2ccccc2)no1,7.1,5.2,.,.,3.3,0.6,0.1
Cc1ccc(Nc2cc(C)nc(NCc3ccccc3)n2)cc1,14.5,-20.0,-10.0,10.9,6.6,.,.
CCc1nc2c(OCc3ccc(OC(F)F)cc3)cccn2c1N(C)C(=O)c1cccs1,.,.,-5.3,.,.,.,.
O=C1c2ccc(Oc3cccc([N+](=O)[O-])c3)cc2C(=O)N1c1ccccn1,-15.6,-8.5,-3.9,-2.2,14.8,.,.
CC(C)c1c(O)c2c(n(-c3ccccc3)c1=O)CCCC2,-5.5,-2.1,.,-1.1,6.5,3.4,1.9*
COC(=O)CCCN=C1SCCN1Cc1ccccc1,9.2,-12.6,15.0*,-3.5,26.8,8.1,0.2
COc1ccc(NC(=O)CSc2nnc(-c3ccccc3)n2N)cc1,-7.8,-23.8,-4.0,7.7,7.9,.,.
O=C1C=C(c2c(O)ccc3ccccc23)c2ccccc2C1=O,.,.,22.8*,.,.,81.7*,-4.6
COc1ccc(-c2csc3ncn(Cc4ccccc4)c(=O)c23)cc1,-16.6,-16.6,3.8,-19.7,10.0,.,.
CCN(Cc1nc(-c2cccc(C)c2)no1)C(=O)c1ccc2c(c1)OCO2,-21.0,-6.0,-10.4,12.4,14.5,.,.
c1ccc(CN2CCC3CC2c2ccc(N4CCOCC4)cc23)cc1 (configuration not stated),.,.,-3.9,.,.,.,.
O=C(NCc1ccccc1)[C@@H]1CCCN1C(=O)[C@H]1CCCN1C(=O)c1cccc2ccccc12,.,.,-5.0,.,.,.,.
Cc1cccc(N(CC(=O)NC2CCCC2)C(=O)CNC(=O)c2ccco2)c1C,-12.3,-19.2,-2.8,-8.2,9.8,.,.
NC(=O)c1cccnc1Nc1ccccc1Cl,-2.2,-6.3,19.2*,-6.2,11.5,-6.0,0.1
C=CCC1(CC=C)CCCN1C(=O)c1cc(COc2ccc(C)nc2)on1,51.9*,6.9,99.1*,9.1,19.8,102.8*,-0.2
CN[C@H]1C[C@@H](c2ccccc2Br)N(C(C)=O)C[C@H]1CO,.,.,-6.5,.,.,.,.
SMILES,CHO parental Ca,OX1R antag-1,GalR3 antag,GPR7 antag,OX1R antag-2,GalR3 antag conf,CNG parental
COc1ccccc1OCC(=O)Nc1ccccc1C(=O)N1CCCC1,-11.8,-17.5,-8.0,-6.2,16.2,.,.
CCC(CC)NC(=O)CN1CCN(S(=O)(=O)c2cccs2)CC1,.,.,2.9,.,.,.,.
CC(=O)c1ccc(NC(=O)Nc2ccc(Br)cc2C)cc1,-15.8,-15.5,13.2*,-15.1,34.7,-2.7,-0.1
COc1cccc(C2=NN(C(=O)c3cccs3)C(O)(C(F)(F)F)C2)c1 (configuration not stated),-41.0,-34.4,13.2*,5.8,22.5,3.3,0.9
CCN(CC)CC(=O)Nc1ccc(C)cc1C(=O)c1ccccc1,-16.1,-16.7,-7.9,-11.7,10.8,.,.
Cc1cc(=O)[nH]c2ccc(S(=O)(=O)NC3CCCCC3)cc12,-3.8,-29.6,12.7*,-4.1,7.5,38.3*,0.1
CC(=Nc1ccccc1)C1=C(O)C(CC(C)C)NC1=O (configuration not stated),.,.,-2.7,.,.,.,.
CC(=O)c1c(C)[nH]c(C(=O)COc2cc(C)ccc2C(C)C)c1C,74.1*,62.2*,72.8*,24.8*,84.4*,112.8*,-0.1
CCc1nnc(NC(=O)C2=CCN(S(=O)(=O)c3ccc(F)cc3)CC2)s1,-12.2,-27.0,-7.0,-0.1,11.8,.,.
CCNC(=O)C1CCCN(C(=O)c2ccc(N(C)C)cc2)CC1 (configuration not stated),.,.,-1.6,.,.,.,.
CCN1CCN(C(c2cccnc2)c2c(NC(=O)c3ccco3)sc(C)c2C)CC1 (configuration not stated),-4.5,-15.4,-4.5,.,5.3,.,.
O=C(NS(=O)(=O)N1CCCC1)C1=C(N2CCCC2)COC1=O,-3.4,0.8,.,.,1.1,-0.5,0.1
CCOC(=O)C1=C(C)NC2=C(C(=O)CCC2)C1c1cn(Cc2ccc(Cl)cc2Cl)nc1-c1ccccc1 (configuration not stated),-25.8,12.9,15.8*,-6.3,24.6,13.2*,6.2*
Cc1csc2ncnc(NC3CCN(Cc4ccccc4)CC3)c12,2.2,23.4,95.6*,15.2,35.0,107.6*,0.5
CSc1nc2ccc(NC(=O)COc3ccccc3F)cc2s1,-11.3,-36.9,-1.0,.,6.4,.,.
COc1ccccc1-n1c(-c2cc(-c3ccc(F)cc3)n[nH]2)n[nH]c1=S,-13.8,-25.6,14.0*,-10.0,11.7,13.0*,0.5
O=S(=O)(c1ccc(Cl)cc1)N1CCN(S(=O)(=O)N2CCCCCC2)CC1,3.8,-13.5,16.1*,-3.6,8.4,3.3,-0.2
COc1cc(CN2CCN(CC3CC3)CC2CCO)cc(OC)c1 (configuration not stated),-16.0,-25.7,-2.3,-8.0,8.7,.,.
